The values below come from ChEMBL document CHEMBL1138187, “2-(2-Thienyl)-5,6-dihydroxy-4-carboxypyrimidines as inhibitors of the hepatitis C virus NS5B polymerase: discovery, SAR, modeling, and mutagenesis” (J Med Chem, 2006).

Data set [1] has as its target RNA-directed RNA polymerase (Hepacivirus hominis) (UniProt O39930). Briefly: Inhibitory activity against HCV 1b BK NS5B deltaC55 RNA polymerase at 50 uM. Particulars: Hepatitis C virus subtype 1b.
Data set [2] shares this target. Briefly: Inhibition of replication of HCV 1b BK RNA in Huh7 cells at 100 uM in presence of 10% fetal calf serum. The class given is functional, cell-based. As to conditions: Huh-7. In a few lines:
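Subgenomic HCV RNA replicon in Huh-7 cells, modified Bartenschlager procedure with 10% fetal calf serum; compounds first tested at a fixed 100 µM, with EC50 determined only where inhibition exceeded 50%; values averaged over at least three independent determinations.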

Data set [3] has as its system O=c1ccn([C@@H]2O[C@H](COP(=O)(O)OP(=O)(O)OP(=O)(O)O)[C@@H](O)[C@H]2O)c(=O)[nH]1. Briefly: Activity against HCV 1b BK NS5B deltaC55-R158M mutant RNA polymerase. As to conditions: Hepatitis C virus subtype 1b. The method, boiled down:
(§1)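 HCV 1b-BK NS5B∆C55 (residues 1-536) carrying R158M or R158K, expressed in E. coli BL21(DE3) and purified. Polymerase run on a homopolymeric template RNA with UTP as substrate; IC50 and UTP Km measured in duplicate.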

For data set [4] the test system is unchanged. Briefly: Activity against HCV 1b BK NS5B deltaC55-R158K mutant RNA polymerase. Particulars: Hepatitis C virus subtype 1b. The method, boiled down: as §1
The test system is the same in data set [5]. The data set can be described thus: Activity against HCV 1b BK NS5B deltaC55 RNA polymerase. Particulars: Hepatitis C virus subtype 1b. The method, boiled down: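 HCV genotype 1b BK-strain NS5B ΔC55 (residues 1-536) expressed in E. coli BL21(DE3) and purified; activity measured with a homopolymeric RNA template, assay run at pH 7.4 with Mg; IC50 is the mean of at least three independent determinations.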

Data set [6] deals with Huh-7. The data set can be described thus: Cytotoxicity against Huh7 cells upto 100 uM. Type of data set: functional, cell-based. As to conditions: Homo sapiens.
For data set [7], the target named is RNA-directed RNA polymerase (Hepacivirus hominis) (UniProt O39930). Briefly: Inhibitory activity against HCV 1b BK NS5B deltaC55 RNA polymerase at 200 uM. As to conditions: Hepatitis C virus subtype 1b.

Calls of active or inactive are those of the source. The calls are words filed in the database; no cut-off is given here.

Broadly, the inhibition is the change of the read-out against control, counted positive when it falls. Take `O=C(O)c1nc(-c2ncc[nH]2)nc(O)c1O`: the inhibition in data set [1] was determined as 50%.
With `O=C(O)c1nc(-c2nccs2)nc(O)c1O`, in data set [2], the inhibition is < 20%.
In data set [1], `O=C(O)c1nc(Cc2ccccc2)nc(O)c1O` yielded an inhibition of 24%.
As usually defined, the Km is the concentration of substrate that gives half-maximal velocity. “RNA-directed RNA polymerase (Hepacivirus hominis) (from UniProt O39930) UNDEFINED MUTATION”: the Km is 15 µM in data set [3] and 20 µM in data set [4].
Consider `CSc1nc(O)c(O)c(C(=O)O)n1`, for which the inhibition result in data set [2] is “inactive”. In data set [1], this compound showed an inhibition of 55%.
As for “RNA-directed RNA polymerase (Hepacivirus hominis), O39930”, the Michaelis constant (Km) in data set [5] was found to be 6 µM.
Consider `O=C(O)c1nc(-c2cccs2)nc(O)c1O`, for which the inhibition entry in data set [2] is “inactive”.
Same read-out and setting: under `O=C(Nc1ccsc1-c1nc(O)c(O)c(C(=O)O)n1)OCCc1ccccc1` stands < 20%.
For the compound `O=C(NCc1ccccc1Cl)Nc1ccsc1-c1nc(O)c(O)c(C(=O)O)n1`, in data set [6], the result was inactive.
Consider `CS(=O)(=O)c1nc(O)c(O)c(C(=O)O)n1`, for which the inhibition result in data set [2] is “inactive”.
`O=C(O)c1nc(-c2nccn2Cc2ccccc2)nc(O)c1O` yielded an inhibition in data set [1] of 30%.
As for `CCCCc1nc(O)c(O)c(C(=O)O)n1`, the inhibition in data set [1] worked out at 0%.
`O=C(O)c1nc(C2CCCCC2)nc(O)c1O`: the inhibition entry in data set [2] is “inactive”. The compound also showed an inhibition in data set [7] of 31%.
